According to ChEMBL document CHEMBL1145857, “Toward tissue-selective pancreatic B-cells KATP channel openers belonging to 3-alkylamino-7-halo-4H-1,2,4-benzothiadiazine 1,1-dioxides” (J Med Chem, 2003):

Columns and labels:
[1] = species on record: Rattus norvegicus; test: Percent inhibition of residual insulin release from rat pancreatic islets in the presence of 16.7 mM glucose at 10 uM concentration; type: functional
Summary of the method: (§1)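 Islets isolated by collagenase from fed Wistar rats (180–220 g); groups of 10 islets preincubated 30 min at 37 °C in bicarbonate salt medium with 2.8 mM glucose and 0.5% dialyzed albumin under O2/CO2 95:5, then incubated 90 min at 37 °C with 16.7 mM glucose plus drug. Insulin measured by radioimmunoassay against rat insulin standard; residual release as % of drug-free 16.7 mM glucose control; IC50 estimated.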

[2] = species on record: Rattus norvegicus; test: Effective dose required for relaxation of the 30 mM KCl-induced contraction of rat aortic rings; type: functional; conditions: Aorta, read-out: ED50 (the source's name)
Summary of the method: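 Endothelium-denuded transverse aortic rings (3–4 mm) from fed Wistar rats (180–220 g); isometric tension by force transducer. After 60 min equilibration, contracted with 30 mM KCl; once stable, drug added cumulatively to maximal relaxation or 0.3 mM. Relaxation as % of KCl contraction; ED50 (50% inhibition of KCl plateau) from dose–response curves; mean ± SEM (n).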

[3] = species on record: Rattus norvegicus; test: Concentration required to inhibit insulin release in rat; type: functional
[4] = species on record: Rattus norvegicus; test: Estimated selectivity ratio of ED50 and IC50 in rat was calculated; type: functional
[5] = species on record: Rattus norvegicus; test: Percent inhibition of residual insulin release from rat pancreatic islets in the presence of 16.7 mM glucose at 1 uM concentration; type: functional; summary of the method: as §1
[6] = species on record: Rattus norvegicus; test: Percent inhibition of residual insulin release from rat pancreatic islets in the presence of 16.7 mM glucose at 50 uM concentration; type: functional; summary of the method: as §1
[7] = pKa value determined at 20 °C
[8] = species on record: Rattus norvegicus; test: Percent inhibition of residual insulin release from rat pancreatic islets in the presence of 16.7mM glucose at 0.1 uM concentration; type: functional
Summary of the method: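 Islets isolated by collagenase from fed Wistar rats (180–220 g). Groups of 10 islets preincubated 30 min at 37 °C in bicarbonate salt medium with 2.8 mM glucose, 0.5% dialyzed albumin, gassed O2/CO2 95:5. Then incubated 90 min at 37 °C with 16.7 mM glucose plus drug. Insulin measured by radioimmunoassay against rat insulin; expressed as % of drug-free 16.7 mM glucose control; mean ± SEM (n).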

| Structure (SMILES) | EC50 [2] [µM] | IC50 [3] [µM] | pKa [7] | RIS [1] [%] | Selectivity [4] | RIS [5] [%] | RIS [6] [%] | RIS [8] [%] |
| --- | --- | --- | --- | --- | --- | --- | --- | --- |
| O=S1(=O)N=C(NC2CC2)Nc2ccc(Cl)cc21 | 190 | 3.4 |  | 26.6 | 56 | 84 | 5.8 |  |
| CCNC1=NS(=O)(=O)c2cc(Cl)ccc2N1 | 39.9 | < 1 |  | 10.7 | >40 | 29.2 | 2.1 |  |
| CNC1=NS(=O)(=O)c2cc(Br)ccc2N1 | 31 | 1.8 |  | 7.3 | 17 | 69.9 | 6.4 |  |
| O=S1(=O)NC(NC2CC2)=Nc2ccc(Br)cc21 | 89.4 | 3.1 |  | 21.1 | 29 | 85.1 | 4.6 |  |
| CCCNC1=NS(=O)(=O)c2cc(Br)ccc2N1 | 5.9 | < 10 |  | 34.7 | >0.6 |  | 7.1 |  |
| O=S1(=O)NC(NC2CC2)=Nc2ccc(F)cc21 | > 300 | 5.1 |  | 32.5 | >58 | 104.5 | 7.5 |  |
| O=S1(=O)NC(NCC2CC2)=Nc2ccc(Cl)cc21 | 41.2 | > 10 |  | 65.9 | <4 |  | 15.2 |  |
| CCCNC1=NS(=O)(=O)c2cc(Cl)ccc2N1 | 55.5 |  |  | 14.2 | 21 | 83.4 | 3.6 |  |
| CCNC1=NS(=O)(=O)c2cc(Br)ccc2N1 | 6.2 | < 1 |  | 6.5 | >6 | 38.1 | 4.6 |  |
| CCNC1=NS(=O)(=O)c2cc(F)ccc2N1 | > 300 | 1 |  | 8.6 | >300 | 50.8 | 6.3 |  |
| CCCNC1=NS(=O)(=O)c2cc(F)ccc2N1 | 166 | 2 |  | 15.1 | 83 | 69.2 | 7.7 |  |
| CC(C)C(C)NC1=NS(=O)(=O)c2cc(I)ccc2N1 (configuration not stated) | 0.94 | > 50 |  | 86.2 | <0.02 | 91.9 | 51.7 |  |
| O=S1(=O)NC(NCC2CC2)=Nc2ccc(F)cc21 | 146 | < 10 |  | 39.8 | >15 |  | 6.4 |  |

Continued, in another order:

| EC50 [2] [µM] | IC50 [3] [µM] | pKa [7] | Structure (SMILES) | RIS [1] [%] | Selectivity [4] | RIS [5] [%] | RIS [6] [%] | RIS [8] [%] |
| --- | --- | --- | --- | --- | --- | --- | --- | --- |
| 71.8 | 1.3 |  | O=S1(=O)NC(NC2CCC2)=Nc2ccc(F)cc21 | 7.8 | 55 | 58.2 | 5.9 |  |
| 1.2 | > 10 |  | CC(C)C(C)NC1=NS(=O)(=O)c2cc(Cl)ccc2N1 (configuration not stated) | 62.7 | <0.12 | 88.1 | 11 |  |
| 93.6 | 4.5 |  | CCC(CC)NC1=NS(=O)(=O)c2cc(Cl)ccc2N1 | 31.7 | 21 | 93.7 | 8.1 |  |
| 36.3 |  | 9.51 | CC(C)NC1=NS(=O)(=O)c2cc(Cl)ccc2N1 | 4.9 | 52 |  | 5.7 |  |
| 7.7 | 2.1 | 9.28 | CC(C)NC1=NS(=O)(=O)c2cc(I)ccc2N1 | 9.6 | 3.7 | 74.8 | 5.6 | 99.2 |
| 39.2 | 1.6 |  | CCC(C)NC1=NS(=O)(=O)c2cc(F)ccc2N1 (configuration not stated) | 6.9 | 25 | 64.6 | 5.9 |  |
| 5.6 | 4 |  | CCC(C)NC1=NS(=O)(=O)c2cc(Br)ccc2N1 (configuration not stated) | 26.8 | 1.4 | 92.5 | 4 |  |
